# Measured values as given in ChEMBL document CHEMBL1177746, “Labdanes and sucrose esters from Physalis sordida” (J Nat Prod, 2010).
# What was measured:
# Mus musculus [1] = experiment: Antiinflammatory activity in NIH mouse assessed as inhibition of TPA-induced mouse ear edema measured per ear administered to right ear relative to untreated control; format: functional, organism-based
# Outline: (§1)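 Male NIH mice, groups of 5-8, anaesthetized with Sedaphorte. Right ear got TPA 2.5 μg in 10 μL EtOH, split across both faces; left ear got EtOH only. 10 min later, test compound at 0.1 to 1.0 μmol in 20 μL Me₂CO-CH₂Cl₂ (1:1) was applied to the right ear; controls got vehicle only. Sacrificed at 4 h; a 7 mm plug was taken from each ear.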
# Mus musculus [2] = experiment: Antiinflammatory activity in NIH mouse assessed as inhibition of TPA-induced mouse ear edema at 1 umol/ear administered to right ear relative to untreated control; format: functional; outline: as §1
Compound,IC50 (Mus musculus [1]) [µmol/ear],inhibition (INH) (Mus musculus [2]) [%]
CC(=O)O[C@H](C[C@H]1C(C)=CC[C@H]2C(C)(C)CCC[C@]12C)/C(C)=C/CO,–,25.4
CCCCCCCCCCCC(=O)O[C@H]1[C@@H](O[C@]2(CO)O[C@H](CO)[C@@H](O)[C@@H]2O)O[C@H](CO)[C@@H](O)[C@@H]1OC(=O)C(C)C,0.24,–
CC1=CC[C@H]2C(C)(C)CCC[C@]2(C)[C@H]1C[C@@H](O)/C(C)=C/CO [PHYSACOZTOMATIN],0.49,65.8
C=C1[C@H](OC(C)=O)C[C@H]2C(C)(C)CCC[C@]2(C)[C@H]1C[C@@H](OC(C)=O)/C(C)=C/COC(C)=O,–,29.4

# Second part, led by results:
IC50 (Mus musculus [1]) [µmol/ear],Compound,inhibition (INH) (Mus musculus [2]) [%]
0.26,CCCCCCCCCCCC(=O)O[C@H]1[C@@H](O[C@]2(COC(C)=O)O[C@H](CO)[C@@H](O)[C@@H]2OC(=O)C(C)C)O[C@H](CO)[C@@H](O)[C@@H]1OC(=O)C(C)C,–
0.34,CCCCCCCCCCCC(=O)O[C@H]1[C@@H](O[C@]2(COC(C)=O)O[C@H](CO)[C@@H](O)[C@@H]2O)O[C@H](CO)[C@@H](O)[C@@H]1OC(=O)C(C)C,–
0.63,C=C1[C@H](O)C[C@H]2C(C)(C)CCC[C@]2(C)[C@H]1C[C@@H](O)/C(C)=C/CO [PHYSORDIN],64.3
0.35,CCCCCCCCCCCC(=O)O[C@H]1[C@@H](O[C@]2(CO)O[C@H](CO)[C@@H](O)[C@@H]2OC(=O)C(C)C)O[C@H](CO)[C@@H](O)[C@@H]1OC(=O)C(C)C,–
